The record followed here is ChEMBL document CHEMBL4196006, “Aryl thiosemicarbazones for the treatment of trypanosomatidic infections” (Eur J Med Chem, 2018).

For one data set, the target named is Aurora kinase B (Homo sapiens, UniProt Q96GD4). Briefly: Inhibition of recombinant full-length human aurora B kinase expressed in baculovirus system at 10 uM using MBP as substrate incubated for 45 mins by ADP-glo kinase assay. Particulars: probe MBP. The method in brief: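 Aurora B activity measured as ADP formation via coupled luciferase ADP-Glo luminescence; single-point at 10 μM, triplicate.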
(In general: ADP-Glo first removes unused ATP, then detects ADP through luciferase.)

The next data set concerns the target hERG (KCNH2) (Homo sapiens, UniProt Q12809). Briefly: Inhibition of human ERG at 10 uM incubated for 2 hrs by fluorescence polarisation assay relative to control.
Data set [1] in a line: Selectivity ratio of EC50 for Trypanosoma cruzi amastigote form to EC50 for Trypanosoma brucei Lister 427 bloodstream form. The data set is classed as functional.
Data set [2] in a line: Cytotoxicity against human 786-O cells assessed as inhibition of mitochondrial viability at 10 uM after 6 hrs by CMXRos staining based assay relative to control. Particulars: read-out: INH. Type of data set: cell-based, 786-0. The method, boiled down: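 Mitochondrial toxicity monitored by MitoTracker Red CMXRos uptake and high-content imaging; compound at 10 μM, triplicate.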

The nature of data set [3]: Cytotoxicity against human WI38 cells assessed as growth inhibition at 10 uM after 48 hrs by CellTiter-Glo assay relative to control; values are per cent of control. As to conditions: WI38 cells.
The nature of data set [4]: Cytotoxicity against human A549 cells assessed as growth inhibition at 10 uM after 48 hrs by CellTiter-Glo assay relative to control; values are per cent of control. As to conditions: A549 cells. For orientation: In ATP-based viability assays light output follows the ATP content of the culture.
The subject of data set [5] is Trypanosoma brucei. Briefly: Potentiation of methotrexate-induced antitrypanosomal activity against Trypanosoma brucei Lister 427 bloodstream form assessed as dose reduction index for compound at EC50 after 72 hrs by resazurin dye-based assay. The data set is classed as functional. In general terms: Resazurin is reduced to fluorescent resorufin, in cell work by metabolically active cells.

Data set [6] deals with Trypanosoma brucei. Briefly: Potentiation of methotrexate-induced antitrypanosomal activity against Trypanosoma brucei Lister 427 bloodstream form at 10 uM after 72 hrs by resazurin dye-based assay relative to control. Type of data set: functional.
Data set [7] concerns Trypanosoma brucei. Description: Antitrypanosomal activity against Trypanosoma brucei Lister 427 bloodstream form at 6:1 methotrexate to test compound ratio after 72 hrs by resazurin dye-based assay. The data set is classed as functional, organism-based. As to conditions: Lister 427, 72 h.
Data set [8] in a line: Selectivity index, ratio of CC50 for human A549 cells to EC50 for Trypanosoma brucei Lister 427 bloodstream form. The data set is classed as toxicity. Particulars: read-out: Ratio CC50/EC50. The method, boiled down: (§1)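 Selectivity index = CC50 in the human host or cytotoxicity cell line divided by parasite EC50.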
The test system of data set [9] is Trypanosoma brucei. Briefly: Antitrypanosomal activity against Trypanosoma brucei Lister 427 bloodstream form at 10 uM after 72 hrs by resazurin dye-based assay relative to control. Type of data set: functional.
The subject of data set [10] is Trypanosoma brucei. Description: Antitrypanosomal activity against Trypanosoma brucei Lister 427 bloodstream form after 72 hrs by resazurin dye-based assay. The data set is classed as functional, organism-based. Particulars: Lister 427, 72 h.
Data set [11] is described as follows: Selectivity index, ratio of CC50 for human THP1 cells to EC50 for Leishmania infantum amastigote form. The data set is classed as toxicity. As to conditions: read-out: Ratio CC50/EC50. The method in brief: as §1
The nature of data set [12]: Cytotoxicity against human THP1 cells assessed as decrease in viable cells after 72 hrs by MTT assay. Type of data set: cell-based, THP-1. As to conditions: THP1 cells. The method, boiled down:
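THP-1-derived macrophages exposed to compounds for 72 h, tested at 100 μM or in dose-response; viability read by MTT colorimetric assay.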

Data set [13] in a line: Selectivity index, ratio of CC50 for human U2OS cells to EC50 for Trypanosoma cruzi amastigote form. Particulars: read-out: Ratio CC50/EC50. The data set is classed as toxicity. The method in brief:
as §1

The next data set relates to Leishmania infantum. Briefly: Antileishmanial activity against Leishmania infantum amastigote form after 72 hrs by steady-Glo reagent based assay. The data set is classed as functional, organism-based. The method in brief: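 Intramacrophage L. infantum amastigotes in THP-1-derived macrophages, tested at 50 μM or in dose-response. Plates held 72 h at 37 °C, 5% CO2. Medium was replaced by PBS, macrophages lysed, and parasites read by Steady-Glo luminescence. High-content imaging gave host cell number, infection ratio (infected/total cells) and parasites per infected cell. Values are means of at least two independent experiments.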

Data set [14] deals with Trypanosoma brucei. Briefly: Antitrypanosomal activity against Trypanosoma brucei Lister 427 bloodstream form at 30:1 methotrexate to test compound ratio after 72 hrs by resazurin dye-based assay. The data set is classed as functional, organism-based. Particulars: Lister 427, 72 h.
Data set [15] in a line: Cytotoxicity against human U2OS cells assessed as decrease in viable cells after 72 hrs by cell number count in anti-T. cruzi high content imaging assay. Particulars: U2OS cells.

Sequence of Aurora kinase B (Q96GD4 whole entry): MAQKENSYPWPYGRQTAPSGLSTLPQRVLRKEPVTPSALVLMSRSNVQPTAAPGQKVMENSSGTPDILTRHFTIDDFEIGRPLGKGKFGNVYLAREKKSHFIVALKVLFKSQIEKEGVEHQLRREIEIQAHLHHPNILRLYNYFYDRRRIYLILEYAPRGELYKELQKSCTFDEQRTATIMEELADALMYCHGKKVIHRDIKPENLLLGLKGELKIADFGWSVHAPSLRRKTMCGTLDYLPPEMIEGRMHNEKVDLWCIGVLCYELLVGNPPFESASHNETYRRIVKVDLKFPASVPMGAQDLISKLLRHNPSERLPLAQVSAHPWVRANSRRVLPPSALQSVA
Sequence of hERG (KCNH2) (Q12809 whole entry): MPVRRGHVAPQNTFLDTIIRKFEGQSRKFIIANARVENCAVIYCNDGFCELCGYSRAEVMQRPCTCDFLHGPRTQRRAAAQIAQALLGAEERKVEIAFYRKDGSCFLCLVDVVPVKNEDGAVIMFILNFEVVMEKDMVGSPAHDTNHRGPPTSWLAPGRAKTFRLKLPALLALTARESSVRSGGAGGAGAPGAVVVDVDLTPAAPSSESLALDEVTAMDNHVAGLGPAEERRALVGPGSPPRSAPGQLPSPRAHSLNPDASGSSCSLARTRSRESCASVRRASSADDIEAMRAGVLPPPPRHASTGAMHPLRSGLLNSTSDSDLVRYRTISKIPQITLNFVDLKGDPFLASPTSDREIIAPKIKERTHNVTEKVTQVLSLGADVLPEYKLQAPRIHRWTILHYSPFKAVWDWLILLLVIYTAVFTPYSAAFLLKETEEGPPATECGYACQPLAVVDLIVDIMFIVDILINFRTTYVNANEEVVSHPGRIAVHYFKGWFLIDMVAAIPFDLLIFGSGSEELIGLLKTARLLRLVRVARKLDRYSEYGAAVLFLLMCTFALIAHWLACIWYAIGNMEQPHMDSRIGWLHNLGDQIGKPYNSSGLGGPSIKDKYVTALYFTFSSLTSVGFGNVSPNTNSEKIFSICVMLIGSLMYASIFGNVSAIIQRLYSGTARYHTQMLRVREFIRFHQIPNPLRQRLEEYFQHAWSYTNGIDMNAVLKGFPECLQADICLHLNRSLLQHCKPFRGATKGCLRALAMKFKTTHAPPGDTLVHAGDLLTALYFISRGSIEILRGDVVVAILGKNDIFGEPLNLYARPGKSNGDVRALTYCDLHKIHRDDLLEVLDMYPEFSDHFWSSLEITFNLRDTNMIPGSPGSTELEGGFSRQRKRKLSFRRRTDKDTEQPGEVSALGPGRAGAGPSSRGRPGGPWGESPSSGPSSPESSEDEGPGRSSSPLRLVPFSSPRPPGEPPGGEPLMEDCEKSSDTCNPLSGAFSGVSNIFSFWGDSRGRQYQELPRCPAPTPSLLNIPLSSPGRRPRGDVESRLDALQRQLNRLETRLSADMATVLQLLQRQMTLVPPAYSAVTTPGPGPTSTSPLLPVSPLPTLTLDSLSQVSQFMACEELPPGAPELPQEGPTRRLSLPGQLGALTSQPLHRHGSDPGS

The inhibition is the change of the read-out against control, counted positive when it falls. As usually defined, the EC50 is the concentration that produces a half-maximal response. Take `COc1ccc(-c2cccc(/C=N/NC(N)=S)c2)cc1OC`: the inhibition at 0.75 h, 10 µM at Aurora kinase B is -2.55%. In addition, the inhibition at 2 h, 10 µM at hERG (KCNH2) came out at 22.4%. The Ratio EC50 in data set [1] came out at 4. The cytotoxicity at 6 h, 10 µM in data set [2] was -13.1%. In addition, the cell growth (% of control) at 48 h, 10 µM in data set [3] turned out to be 106%; in [4], 90.5%. Further, in the data set on Trypanosoma brucei [5], the Activity_index was found to be 7.94. For the same compound, the Activity came out at 99.67% in the data set on Trypanosoma brucei [6] and 98.83% in the data set on Trypanosoma brucei [9]. The EC50 in the data set with Trypanosoma brucei [7] worked out at 0.59 µM; with Trypanosoma brucei [10], 4.72 µM. Moreover, in data set [8], the selectivity ratio came to 7.

Usually CC50 stands for the concentration at which the toxic effect on the cells reaches its halfway point. Turning to `NC(=S)N/N=C/c1ccc(OCc2ccc(Cl)c(Cl)c2)cc1`, the inhibition at 0.75 h, 10 µM at Aurora kinase B is -6.24%. Also, the inhibition at 2 h, 10 µM against hERG (KCNH2) amounted to 2.4%. Also, the selectivity ratio in data set [11] amounted to 13; in data set [13], 55; in data set [8], 8. Besides, the CC50 at 72 h was found to be 82 µM in data set [12] and 72 µM in data set [15]. Also, the cytotoxicity at 6 h, 10 µM in [2] was found to be 23.4%. Also, the cell growth (% of control) at 48 h, 10 µM came out at 89.4% in data set [3] and 72.5% in [4]. Moreover, the EC50 worked out at 6.14 µM with Leishmania infantum, 0.11 µM in the data set with Trypanosoma brucei [14] and 0.44 µM in the data set with Trypanosoma brucei [10]. In the data set with Trypanosoma brucei [5], the Activity_index came to 3.84. The Activity with Trypanosoma brucei [6] is reported as 99.67%; in the data set on Trypanosoma brucei [9], 99.83%.
